Columns and labels:
[1] = biological target: Metabotropic glutamate receptor 4 (Rattus norvegicus, UniProt P31423); assay: Effect on Metabotropic glutamate receptor 4
Method in brief: (§1)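 Stably transfected CHO cells (mGlu3, mGlu4a or mGlu6) incubated 10 min in PBS with ligand, 10 μM forskolin and 1 mM IBMX. cAMP measured by RIA; agonism taken as percent decrease of forskolin-induced cAMP versus control. For antagonism, 20 min preincubation with ligand in PBS/1 mM IBMX, then 10 min with ligand plus 30 μM (S)-Glu, forskolin and IBMX. EC50 ± SEM from at least two independent experiments in triplicate.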

[2] = biological target: Metabotropic glutamate receptor 6 (Rattus norvegicus, UniProt P35349); assay: Effect on Metabotropic glutamate receptor 6; method in brief: as §1
[3] = biological target: Metabotropic glutamate receptor 1 (Rattus norvegicus, UniProt P23385); assay: Effect on Metabotropic glutamate receptor 1
Method in brief: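 CHO cells stably expressing mGlu1a, plated two days before assay and labelled with [3H]inositol (2 μCi/mL) for 24 h. Ligand given in PBS–LiCl for 20 min; read-out is 3H mono-, bis- and tris-inositol phosphates separated by ion exchange, expressed as fold increase over control. For antagonism, a 20 min ligand preincubation was followed by ligand plus 30 μM (S)-Glu. At least two experiments, each in triplicate.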

[4] = biological target: Metabotropic glutamate receptor 2 (Rattus norvegicus, UniProt P31421); assay: Effect on Metabotropic glutamate receptor 2
Method in brief: (§2)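 Stably transfected CHO cells grown in DMEM with 2 mM glutamine, 1% proline and 10% dialyzed FCS, at 37 °C in 5% CO2. Cells seeded 2 days before assay. Ligand tested at 1 mM, both alone and with 30 μM (S)-Glu. Each experiment run at least twice in triplicate.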

[5] = biological target: Metabotropic glutamate receptor 7 (Rattus norvegicus, UniProt P35400); assay: Effect on Metabotropic glutamate receptor 7
Method in brief: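 mGlu7-expressing CHO cells run in the forskolin (10 μM)/IBMX (1 mM) cAMP assay for 10 min, with cAMP measured by RIA as percent inhibition. Test ligand at 10 mM. For antagonism, 20 min preincubation, then ligand plus 1 mM (S)-AP4 as the agonist. Run at least twice in triplicate.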

Glutamate NMDA receptor = assay: Inhibitory activity against N-methyl-D-aspartate glutamate receptor; type: protein-complex assay
[6] = biological target: Metabotropic glutamate receptor 3 (Rattus norvegicus, UniProt P31422); assay: Effect on Metabotropic glutamate receptor 3; method in brief: as §1
[7] = biological target: Metabotropic glutamate receptor 5 (Rattus norvegicus, UniProt P31424); assay: Effect on Metabotropic glutamate receptor 5; method in brief: as §2
Sequence of Metabotropic glutamate receptor 5 (P31424 whole entry): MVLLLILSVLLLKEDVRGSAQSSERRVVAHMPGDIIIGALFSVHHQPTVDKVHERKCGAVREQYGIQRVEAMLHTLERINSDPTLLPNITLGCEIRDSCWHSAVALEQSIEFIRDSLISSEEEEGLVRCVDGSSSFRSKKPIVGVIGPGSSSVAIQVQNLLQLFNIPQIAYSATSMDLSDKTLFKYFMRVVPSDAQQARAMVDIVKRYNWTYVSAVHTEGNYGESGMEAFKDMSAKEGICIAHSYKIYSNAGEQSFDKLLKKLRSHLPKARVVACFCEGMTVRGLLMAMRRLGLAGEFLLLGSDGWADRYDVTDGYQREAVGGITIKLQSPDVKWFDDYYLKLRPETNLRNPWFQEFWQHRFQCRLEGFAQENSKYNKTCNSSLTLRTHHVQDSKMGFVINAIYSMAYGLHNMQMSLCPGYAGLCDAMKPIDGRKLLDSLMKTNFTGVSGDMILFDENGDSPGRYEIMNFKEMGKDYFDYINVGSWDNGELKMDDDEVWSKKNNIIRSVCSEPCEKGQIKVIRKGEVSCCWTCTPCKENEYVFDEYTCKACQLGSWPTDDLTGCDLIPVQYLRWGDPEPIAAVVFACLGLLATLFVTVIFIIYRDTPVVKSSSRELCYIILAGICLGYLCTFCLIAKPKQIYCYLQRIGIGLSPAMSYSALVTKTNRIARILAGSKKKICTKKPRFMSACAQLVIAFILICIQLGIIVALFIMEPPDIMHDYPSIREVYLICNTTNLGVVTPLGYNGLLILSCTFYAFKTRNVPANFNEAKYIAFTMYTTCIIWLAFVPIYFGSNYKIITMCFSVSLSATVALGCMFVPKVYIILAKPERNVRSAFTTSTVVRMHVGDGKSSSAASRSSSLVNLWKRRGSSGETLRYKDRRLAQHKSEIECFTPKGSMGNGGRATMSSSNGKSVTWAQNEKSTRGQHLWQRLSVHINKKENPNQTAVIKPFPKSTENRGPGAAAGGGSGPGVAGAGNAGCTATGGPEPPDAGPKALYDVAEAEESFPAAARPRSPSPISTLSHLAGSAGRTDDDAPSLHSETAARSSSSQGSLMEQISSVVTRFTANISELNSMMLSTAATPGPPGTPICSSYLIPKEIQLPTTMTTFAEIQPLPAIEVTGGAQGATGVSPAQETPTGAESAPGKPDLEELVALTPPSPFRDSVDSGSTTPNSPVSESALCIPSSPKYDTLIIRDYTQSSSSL

Sequence of Metabotropic glutamate receptor 1 (P23385 whole entry): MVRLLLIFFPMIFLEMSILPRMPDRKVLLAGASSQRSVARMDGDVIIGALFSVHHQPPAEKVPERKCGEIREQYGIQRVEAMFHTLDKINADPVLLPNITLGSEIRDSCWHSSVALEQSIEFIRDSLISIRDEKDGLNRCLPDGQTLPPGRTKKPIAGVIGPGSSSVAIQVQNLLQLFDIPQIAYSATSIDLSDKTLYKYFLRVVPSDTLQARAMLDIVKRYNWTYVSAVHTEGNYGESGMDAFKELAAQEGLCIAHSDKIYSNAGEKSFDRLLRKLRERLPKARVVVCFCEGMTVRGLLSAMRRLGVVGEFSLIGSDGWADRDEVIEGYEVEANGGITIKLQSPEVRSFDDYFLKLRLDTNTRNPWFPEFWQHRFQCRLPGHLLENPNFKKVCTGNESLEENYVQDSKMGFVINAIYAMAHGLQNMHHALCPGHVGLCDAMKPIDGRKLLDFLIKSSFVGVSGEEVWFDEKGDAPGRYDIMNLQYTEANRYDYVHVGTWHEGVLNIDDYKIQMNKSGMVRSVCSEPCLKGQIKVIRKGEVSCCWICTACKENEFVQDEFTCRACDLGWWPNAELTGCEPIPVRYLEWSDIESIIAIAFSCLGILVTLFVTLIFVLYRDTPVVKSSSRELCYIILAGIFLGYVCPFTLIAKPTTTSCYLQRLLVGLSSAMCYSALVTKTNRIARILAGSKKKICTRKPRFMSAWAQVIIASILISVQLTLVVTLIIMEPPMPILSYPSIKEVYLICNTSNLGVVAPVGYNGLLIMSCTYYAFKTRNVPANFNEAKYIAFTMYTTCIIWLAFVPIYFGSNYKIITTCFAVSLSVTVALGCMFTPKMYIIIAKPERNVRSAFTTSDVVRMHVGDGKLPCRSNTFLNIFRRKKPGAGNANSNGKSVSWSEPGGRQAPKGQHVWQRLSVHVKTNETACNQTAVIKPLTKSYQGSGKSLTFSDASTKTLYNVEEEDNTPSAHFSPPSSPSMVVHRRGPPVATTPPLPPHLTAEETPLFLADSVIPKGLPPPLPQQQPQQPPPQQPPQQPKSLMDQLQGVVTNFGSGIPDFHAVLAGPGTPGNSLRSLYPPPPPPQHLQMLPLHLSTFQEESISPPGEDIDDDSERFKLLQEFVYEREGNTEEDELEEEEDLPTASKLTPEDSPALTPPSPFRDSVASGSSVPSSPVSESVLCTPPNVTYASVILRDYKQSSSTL
Sequence of Metabotropic glutamate receptor 3 (P31422 whole entry): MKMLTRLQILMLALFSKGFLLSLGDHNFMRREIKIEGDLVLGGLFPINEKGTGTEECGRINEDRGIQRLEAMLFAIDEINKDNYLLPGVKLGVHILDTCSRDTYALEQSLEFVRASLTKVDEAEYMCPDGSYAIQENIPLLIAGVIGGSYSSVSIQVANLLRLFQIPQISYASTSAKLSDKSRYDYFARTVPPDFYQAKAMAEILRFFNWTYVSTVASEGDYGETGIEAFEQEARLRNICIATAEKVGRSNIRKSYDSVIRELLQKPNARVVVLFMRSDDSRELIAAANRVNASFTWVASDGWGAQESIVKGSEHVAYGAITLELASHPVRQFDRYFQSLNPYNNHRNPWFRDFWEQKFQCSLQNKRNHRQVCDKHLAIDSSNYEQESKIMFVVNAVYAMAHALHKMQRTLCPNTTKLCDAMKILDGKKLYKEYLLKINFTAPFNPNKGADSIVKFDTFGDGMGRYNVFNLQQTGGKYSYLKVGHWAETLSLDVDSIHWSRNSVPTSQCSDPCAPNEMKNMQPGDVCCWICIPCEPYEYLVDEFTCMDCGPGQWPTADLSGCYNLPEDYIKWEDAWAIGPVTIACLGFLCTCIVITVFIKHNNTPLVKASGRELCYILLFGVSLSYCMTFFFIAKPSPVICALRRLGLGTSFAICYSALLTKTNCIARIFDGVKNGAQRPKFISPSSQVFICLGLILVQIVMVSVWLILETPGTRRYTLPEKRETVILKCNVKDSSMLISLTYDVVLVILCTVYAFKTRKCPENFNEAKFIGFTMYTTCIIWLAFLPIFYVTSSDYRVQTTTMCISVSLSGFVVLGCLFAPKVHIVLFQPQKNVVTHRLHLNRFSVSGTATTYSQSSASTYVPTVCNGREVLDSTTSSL
Sequence of Metabotropic glutamate receptor 2 (P31421 whole entry): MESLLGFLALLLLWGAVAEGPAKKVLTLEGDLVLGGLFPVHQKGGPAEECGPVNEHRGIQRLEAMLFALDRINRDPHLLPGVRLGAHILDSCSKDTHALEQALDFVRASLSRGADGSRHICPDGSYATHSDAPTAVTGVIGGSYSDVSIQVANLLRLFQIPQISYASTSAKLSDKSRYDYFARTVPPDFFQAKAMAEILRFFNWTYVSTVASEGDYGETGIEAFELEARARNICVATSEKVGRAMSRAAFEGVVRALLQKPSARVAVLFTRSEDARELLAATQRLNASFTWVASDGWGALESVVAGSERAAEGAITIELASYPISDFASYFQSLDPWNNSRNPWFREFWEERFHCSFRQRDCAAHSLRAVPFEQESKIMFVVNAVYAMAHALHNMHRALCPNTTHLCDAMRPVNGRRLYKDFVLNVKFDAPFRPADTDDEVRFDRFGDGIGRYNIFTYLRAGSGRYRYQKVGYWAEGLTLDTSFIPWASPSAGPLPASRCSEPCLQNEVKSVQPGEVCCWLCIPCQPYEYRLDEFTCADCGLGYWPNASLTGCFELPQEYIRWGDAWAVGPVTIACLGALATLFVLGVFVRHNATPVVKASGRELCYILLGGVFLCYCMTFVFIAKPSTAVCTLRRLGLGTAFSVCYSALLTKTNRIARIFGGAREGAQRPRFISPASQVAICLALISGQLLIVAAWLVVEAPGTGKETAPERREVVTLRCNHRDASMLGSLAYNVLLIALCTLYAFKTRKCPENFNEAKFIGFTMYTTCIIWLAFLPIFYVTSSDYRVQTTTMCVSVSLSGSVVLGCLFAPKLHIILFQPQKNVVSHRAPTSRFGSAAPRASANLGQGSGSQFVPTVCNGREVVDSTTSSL
Sequence of Metabotropic glutamate receptor 4 (P31423 whole entry): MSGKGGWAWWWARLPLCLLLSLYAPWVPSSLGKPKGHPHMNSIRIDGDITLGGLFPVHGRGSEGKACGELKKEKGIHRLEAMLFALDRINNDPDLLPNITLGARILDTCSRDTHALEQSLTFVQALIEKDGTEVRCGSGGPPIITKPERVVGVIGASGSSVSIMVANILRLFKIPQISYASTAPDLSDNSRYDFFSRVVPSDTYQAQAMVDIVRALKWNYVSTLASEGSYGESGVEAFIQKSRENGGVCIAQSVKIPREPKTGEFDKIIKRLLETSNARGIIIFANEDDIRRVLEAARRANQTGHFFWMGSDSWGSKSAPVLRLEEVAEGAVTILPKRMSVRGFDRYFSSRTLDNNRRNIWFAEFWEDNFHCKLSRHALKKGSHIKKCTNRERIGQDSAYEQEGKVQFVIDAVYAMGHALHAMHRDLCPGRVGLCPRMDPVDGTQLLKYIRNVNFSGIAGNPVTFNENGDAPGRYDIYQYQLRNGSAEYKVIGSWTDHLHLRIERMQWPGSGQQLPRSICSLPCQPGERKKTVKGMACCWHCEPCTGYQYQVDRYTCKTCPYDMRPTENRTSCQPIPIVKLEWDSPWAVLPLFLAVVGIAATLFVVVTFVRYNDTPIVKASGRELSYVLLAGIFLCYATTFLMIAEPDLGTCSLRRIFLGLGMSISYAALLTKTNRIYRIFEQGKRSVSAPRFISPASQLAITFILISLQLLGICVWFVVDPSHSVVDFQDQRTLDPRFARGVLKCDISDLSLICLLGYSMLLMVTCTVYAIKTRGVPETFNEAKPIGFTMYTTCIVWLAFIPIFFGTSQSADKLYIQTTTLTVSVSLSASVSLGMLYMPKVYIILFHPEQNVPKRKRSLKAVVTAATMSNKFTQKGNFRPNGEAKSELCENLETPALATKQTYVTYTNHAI

Work on `Cc1onc(O)c1CCC(N)C(=O)O` (stereo not given) yielded an EC50 [1] greater than 3000 µM, an EC50 [2] of 82 µM and an EC50 [3] greater than 1000 µM. For the same compound, the EC50 [4] was greater than 1000 µM.
Compound `N[C@H](CCCC(=O)O)C(=O)O` has an EC50 [2] greater than 1000 µM, an EC50 [3] greater than 1000 µM and an EC50 [4] greater than 1000 µM.
`Cc1o[nH]c(=O)c1CC[C@@H](N)C(=O)O` was tested, and the EC50 [5] was greater than 5000 µM, the EC50 [1] was greater than 1000 µM and the EC50 [2] was greater than 1000 µM. For the same compound, the EC50 [3] was greater than 1000 µM, the IC50 (Glutamate NMDA receptor) was 131 µM and the EC50 [6] was greater than 1000 µM. For the same compound, the EC50 [7] was greater than 1000 µM and the EC50 [4] was greater than 1000 µM.
`Cc1onc(O)c1CC[C@H](N)C(=O)O` showed an EC50 [5] greater than 5000 µM, an EC50 [1] greater than 1000 µM and an EC50 [2] of 58 µM. It also gave an EC50 [3] greater than 1000 µM, an EC50 [6] greater than 1000 µM and an EC50 [7] greater than 1000 µM. For the same compound, the EC50 [4] was greater than 1000 µM.
Compound `N[C@@H](CCP(=O)(O)O)C(=O)O` has an EC50 [5] of 252 µM, an EC50 [1] of 0.91 µM and an EC50 [2] of 0.57 µM. The EC50 [3] was 1000 µM, the EC50 [7] was greater than 1000 µM and the EC50 [4] was 1000 µM.
For `N[C@@H](CCCC(=O)O)C(=O)O` [(S)-2-AMINOADIPIC ACID], the EC50 [1] was greater than 3000 µM, the EC50 [2] was 140 µM and the EC50 [3] was greater than 1000 µM. The EC50 [4] was 35 µM.
`N[C@H](CCC(=O)O)C(=O)O` [D-GLUTAMATE] showed an EC50 [5] of 5400 µM, an EC50 [1] of 12 µM and an EC50 [6] of 9 µM.
